The values that follow come from ChEMBL document CHEMBL1795307, “Synthesis and anti-inflammatory activity of some novel 3-phenyl-N-[3-(4-phenylpiperazin-1yl)propyl]-1H-pyrazole-5-carboxamide derivatives” (2011).

What all share (format): functional
The test system of assay [1] is Rattus norvegicus. Description: Antiinflammatory activity against carrageenan-induced paw edema in rat at 100 mg/kg, po administered 1 hr before carrageenan challenge measured after 3 hrs relative to control. A digest of the protocol:
(§1)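 Rats of either sex (130–180 g), fasted ≥16 h with water available, six per group. Compound given orally in 1% CMC solution 1 h before 0.1 mL of 1% carrageenan suspension injected into hind paw; controls received vehicle. Paw volume read by mercury-displacement plethysmometer before and 1, 2, 3, 4 h after carrageenan. Percent inhibition from mean paw-volume increase versus control.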

In assay [2] the test system is Rattus norvegicus. Description: Antiinflammatory activity against carrageenan-induced paw edema in rat at 100 mg/kg, po administered 1 hr before carrageenan challenge measured after 1 hr relative to control. The method in brief: as §1
For assay [3], the system named is Rattus norvegicus. Put plainly: Antiinflammatory activity against carrageenan-induced paw edema in rat at 100 mg/kg, po administered 1 hr before carrageenan challenge measured after 2 hrs relative to control. The method in brief: as §1
Assay [4] has as its system Rattus norvegicus. Description: Antiinflammatory activity against carrageenan-induced paw edema in rat at 100 mg/kg, po administered 1 hr before carrageenan challenge measured after 4 hrs relative to control. The method in brief: as §1

Each structure is given as a SMILES string.

Turning to `O=C(NCCCN1CCN(c2ccccc2)CC1)c1cc(-c2ccccc2)n[nH]1`, the Activity amounted to 61.9% with Rattus norvegicus [1], 47.3% with Rattus norvegicus [2], 55.5% in the assay on Rattus norvegicus [3] and 58.8% in the assay on Rattus norvegicus [4].

Consider `Cc1cccc(-c2cc(C(=O)NCCCN3CCN(c4ccccc4)CC3)[nH]n2)c1`, for which the Activity in the assay on Rattus norvegicus [1] was 70.6%; in the assay on Rattus norvegicus [2] it was 60.5%; with Rattus norvegicus [3], 65.2%; in the assay on Rattus norvegicus [4], 70%.

As for `Cc1ccc(-c2cc(C(=O)NCCCN3CCN(c4ccccc4)CC3)[nH]n2)cc1`, the Activity in the assay on Rattus norvegicus [1] came to 67.3%; in the assay with Rattus norvegicus [2], 60.5%; in the assay on Rattus norvegicus [3], 55.5%; in the assay with Rattus norvegicus [4] it was 63.3%.

As to `O=C(NCCCN1CCN(c2ccccc2)CC1)c1cc(-c2cccc([N+](=O)[O-])c2)n[nH]1`, the Activity came out at 78% with Rattus norvegicus [1], 67% with Rattus norvegicus [2], 75% in the assay with Rattus norvegicus [3] and 75.5% in the assay on Rattus norvegicus [4].

As for `CC(C)Cc1ccc(C(C)C(=O)O)cc1` (stereo unspecified) [IBUPROFEN], the Activity in the assay on Rattus norvegicus [1] was 72.8%; with Rattus norvegicus [2], 42.1%; in the assay with Rattus norvegicus [4] it was 63.3%.

Turning to `COc1ccc(-c2cc(C(=O)NCCCN3CCN(c4ccccc4)CC3)[nH]n2)cc1`, the Activity in the assay on Rattus norvegicus [1] worked out at 75%; in the assay on Rattus norvegicus [2] it was 55.2%; in the assay with Rattus norvegicus [3], 69.4%; with Rattus norvegicus [4], 70%.

In the case of `COc1cccc(-c2cc(C(=O)NCCCN3CCN(c4ccccc4)CC3)[nH]n2)c1`, the Activity was 65.2% in the assay with Rattus norvegicus [1], 52.6% with Rattus norvegicus [2], 62.5% in the assay on Rattus norvegicus [3] and 64.4% in the assay with Rattus norvegicus [4].

`O=C(NCCCN1CCN(c2ccccc2)CC1)c1cc(-c2ccc([N+](=O)[O-])cc2)n[nH]1`: the Activity in the assay with Rattus norvegicus [1] is recorded as 76%; in the assay with Rattus norvegicus [2], 53.9%; with Rattus norvegicus [3], 75.6%; in the assay with Rattus norvegicus [4], 72.2%.
